This note sets out measurements from ChEMBL document CHEMBL4613265, “Novel Human Neutral Sphingomyelinase 2 Inhibitors as Potential Therapeutics for Alzheimer's Disease” (J Med Chem, 2020).

Calls of active or inactive are those of the source. The rule behind the calls is not given here. Some results are limits rather than exact numbers.

Usually Tmax stands for the time from dosing to the highest level. One may read the AUC(0-t) as exposure summed from dosing to a finite time, without extrapolation to infinity. Lower therefore signals less exposure. The term Cmax denotes the peak of the concentration-time curve. The IC50 is the concentration at which inhibition is half-maximal.

Data set [1] concerns Mus musculus. In words: Suppression of cognitive dysfunction in 5XFAD transgenic B6SJLF1/J mouse model of Alzheimer's disease assessed as increase in freezing behavior response to 1000 Hz tone conditioned stimulus at 10 mg/kg, ip administered daily for 5 months measured during 120 secs of testing by contextual fear conditioning assay. In kind it is functional, organism-based. The gist of the method:
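Dosed daily ip at 10 mg/kg (vehicle 5% DMSO/5% Tween 80/90% PBS) from 3 months, n = 13–16, then tested at 8 months. Day 1: 240 s in chamber with two pairings of a 30 s 1000 Hz tone and a 2 s 0.5 mA footshock, at 120 and 180 s. Day 2: contextual test, 300 s in same chamber. Day 3: novel box for 240 s with tone during last 120 s. Read-out: freezing.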

The subject of data set [2] is Cytochrome P450. In words: Drug metabolism in human liver microsomes assessed as CYP450-mediated O-dealkylation at 1 uM measured after 60 mins in presence of NADPH generating system by LC-MS/MS analysis. In kind it is ADME. The note with it: 1 h. The gist of the method: (§1)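 Mouse or human liver microsomes at 0.2 mg/mL, compound at 1 μM final. Controls run without cofactors. Quenched at 60 min with cold acetonitrile containing internal standard; read as % remaining.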
In general terms: Liver microsomes are a subcellular fraction often used to study metabolism.

The test system of data set [3] is Mus musculus. In words: Suppression of cognitive dysfunction in 5XFAD transgenic B6SJLF1/J mouse model of Alzheimer's disease assessed as body weight gain at 10 mg/kg, ip administered daily for 5 months measured during compound dosing. It counts as functional, organism-based. Put shortly:
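Male and female hemizygous 5XFAD and WT littermates were dosed from age 3 months with 10 mg/kg ip daily or vehicle (5% DMSO, 5% Tween 80, 90% PBS), n = 13–16. Body weight was followed to study day 150 (8 months). Groups were compared by two-way ANOVA.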

Another data set concerns HeLa S3. In words: Cytotoxicity against human HeLaS3 cells by XTT assay. It counts as cell-based.
Data set [4] concerns Cytochrome P450. In words: Drug metabolism in human liver microsomes assessed as CYP450-mediated O-demethylated metabolite formation at 1 uM measured after 60 mins in presence of NADPH generating system by LC-MS/MS analysis. It counts as ADME. The settings on record: 1 h.
A short description of data set [5]: Tmax in 5XFAD transgenic B6SJLF1/J mouse plasma at 10 mg/kg, ip by LC-MS/MS analysis. In kind it is ADME, organism-based. Put shortly:
(§2)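 Hemizygous 5XFAD mice aged 11 months received one terminal ip dose of 10 mg/kg in NMP–Tween 80–saline (2.5:5:92.5 v/v/v). […] Extraction by acetonitrile protein precipitation with losartan as internal standard, then LC–MS/MS. Noncompartmental analysis: Cmax and Tmax observed; AUC to 6 h by log–linear trapezoidal rule.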

Data set [6] is described as follows: AUClast in 5XFAD transgenic B6SJLF1/J mouse plasma at 10 mg/kg, ip by LC-MS/MS analysis. It counts as ADME, organism-based. Put shortly: as §2
The next data set deals with HepG2. In words: Cytotoxicity against human HepG2 cells by XTT assay. It counts as cell-based.
The nature of data set [7]: Tmax in 5XFAD transgenic B6SJLF1/J mouse brain at 10 mg/kg, ip by LC-MS/MS analysis. It counts as ADME, organism-based. Put shortly: as §2
A short description of data set [8]: Drug metabolism in mouse liver microsomes assessed as CYP450-mediated O-dealkylation at 1 uM measured after 60 mins in presence of NADPH generating system by LC-MS/MS analysis. It counts as ADME. The settings on record: 1 h. Put shortly: as §1
Data set [9] can be described thus: Cmax in 5XFAD transgenic B6SJLF1/J mouse brain at 10 mg/kg, ip by LC-MS/MS analysis. In kind it is ADME, organism-based. More on the design: dose 10 mg/kg, route intraperitoneal. The gist of the method: as §2
The test system of a further data set is HL-60. In words: Cytotoxicity against human HL60 cells by XTT assay. It counts as cell-based. A general note: Tetrazolium assays rely on reduction of a dye to a coloured formazan, in cell work by metabolically active cells.
Data set [10] in a line: Cmax in 5XFAD transgenic B6SJLF1/J mouse plasma at 10 mg/kg, ip by LC-MS/MS analysis. More on the design: dose 10 mg/kg, route intraperitoneal. In kind it is ADME, organism-based. The gist of the method: as §2
The subject of a further data set is CCRF-CEM. In words: Cytotoxicity against human CCRF-CEM cells by XTT assay. It counts as cell-based.
For data set [11], the target named is Phosphatidylinositol 4-kinase beta (Homo sapiens, UniProt Q9UBF8). In words: Inhibition of PI4K3beta (unknown origin).
Chain of Phosphatidylinositol 4-kinase beta (Q9UBF8 whole entry): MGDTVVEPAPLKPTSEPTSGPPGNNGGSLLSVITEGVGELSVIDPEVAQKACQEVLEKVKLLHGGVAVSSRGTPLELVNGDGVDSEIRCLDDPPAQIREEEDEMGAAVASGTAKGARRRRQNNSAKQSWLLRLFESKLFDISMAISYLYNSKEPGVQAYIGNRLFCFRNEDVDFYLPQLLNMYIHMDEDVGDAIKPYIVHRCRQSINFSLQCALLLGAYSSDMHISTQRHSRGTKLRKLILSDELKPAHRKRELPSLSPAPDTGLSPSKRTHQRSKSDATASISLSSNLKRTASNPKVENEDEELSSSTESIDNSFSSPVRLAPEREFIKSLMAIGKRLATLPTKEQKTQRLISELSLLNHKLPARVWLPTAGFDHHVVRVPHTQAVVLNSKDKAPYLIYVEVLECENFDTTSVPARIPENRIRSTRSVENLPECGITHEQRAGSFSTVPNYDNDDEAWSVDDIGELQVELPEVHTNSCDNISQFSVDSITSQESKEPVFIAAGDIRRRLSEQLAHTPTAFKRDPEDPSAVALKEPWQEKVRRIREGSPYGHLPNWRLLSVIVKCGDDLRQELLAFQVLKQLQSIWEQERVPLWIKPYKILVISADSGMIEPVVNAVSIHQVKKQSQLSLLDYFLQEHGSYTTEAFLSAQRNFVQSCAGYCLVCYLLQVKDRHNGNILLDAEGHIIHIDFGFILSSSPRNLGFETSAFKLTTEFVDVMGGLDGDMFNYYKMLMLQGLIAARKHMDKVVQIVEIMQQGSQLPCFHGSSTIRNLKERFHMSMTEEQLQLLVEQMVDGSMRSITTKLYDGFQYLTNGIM
Data set [12] addresses Phosphatidylinositol 4-kinase alpha (Homo sapiens) (UniProt P42356). In words: Inhibition of PI4K3alpha (unknown origin).
A short description of data set [13]: AUClast in 5XFAD transgenic B6SJLF1/J mouse brain at 10 mg/kg, ip by LC-MS/MS analysis. It counts as ADME, organism-based. Put shortly: as §2

Chain of Phosphatidylinositol 4-kinase alpha (Homo sapiens) (P42356 whole entry, looked up): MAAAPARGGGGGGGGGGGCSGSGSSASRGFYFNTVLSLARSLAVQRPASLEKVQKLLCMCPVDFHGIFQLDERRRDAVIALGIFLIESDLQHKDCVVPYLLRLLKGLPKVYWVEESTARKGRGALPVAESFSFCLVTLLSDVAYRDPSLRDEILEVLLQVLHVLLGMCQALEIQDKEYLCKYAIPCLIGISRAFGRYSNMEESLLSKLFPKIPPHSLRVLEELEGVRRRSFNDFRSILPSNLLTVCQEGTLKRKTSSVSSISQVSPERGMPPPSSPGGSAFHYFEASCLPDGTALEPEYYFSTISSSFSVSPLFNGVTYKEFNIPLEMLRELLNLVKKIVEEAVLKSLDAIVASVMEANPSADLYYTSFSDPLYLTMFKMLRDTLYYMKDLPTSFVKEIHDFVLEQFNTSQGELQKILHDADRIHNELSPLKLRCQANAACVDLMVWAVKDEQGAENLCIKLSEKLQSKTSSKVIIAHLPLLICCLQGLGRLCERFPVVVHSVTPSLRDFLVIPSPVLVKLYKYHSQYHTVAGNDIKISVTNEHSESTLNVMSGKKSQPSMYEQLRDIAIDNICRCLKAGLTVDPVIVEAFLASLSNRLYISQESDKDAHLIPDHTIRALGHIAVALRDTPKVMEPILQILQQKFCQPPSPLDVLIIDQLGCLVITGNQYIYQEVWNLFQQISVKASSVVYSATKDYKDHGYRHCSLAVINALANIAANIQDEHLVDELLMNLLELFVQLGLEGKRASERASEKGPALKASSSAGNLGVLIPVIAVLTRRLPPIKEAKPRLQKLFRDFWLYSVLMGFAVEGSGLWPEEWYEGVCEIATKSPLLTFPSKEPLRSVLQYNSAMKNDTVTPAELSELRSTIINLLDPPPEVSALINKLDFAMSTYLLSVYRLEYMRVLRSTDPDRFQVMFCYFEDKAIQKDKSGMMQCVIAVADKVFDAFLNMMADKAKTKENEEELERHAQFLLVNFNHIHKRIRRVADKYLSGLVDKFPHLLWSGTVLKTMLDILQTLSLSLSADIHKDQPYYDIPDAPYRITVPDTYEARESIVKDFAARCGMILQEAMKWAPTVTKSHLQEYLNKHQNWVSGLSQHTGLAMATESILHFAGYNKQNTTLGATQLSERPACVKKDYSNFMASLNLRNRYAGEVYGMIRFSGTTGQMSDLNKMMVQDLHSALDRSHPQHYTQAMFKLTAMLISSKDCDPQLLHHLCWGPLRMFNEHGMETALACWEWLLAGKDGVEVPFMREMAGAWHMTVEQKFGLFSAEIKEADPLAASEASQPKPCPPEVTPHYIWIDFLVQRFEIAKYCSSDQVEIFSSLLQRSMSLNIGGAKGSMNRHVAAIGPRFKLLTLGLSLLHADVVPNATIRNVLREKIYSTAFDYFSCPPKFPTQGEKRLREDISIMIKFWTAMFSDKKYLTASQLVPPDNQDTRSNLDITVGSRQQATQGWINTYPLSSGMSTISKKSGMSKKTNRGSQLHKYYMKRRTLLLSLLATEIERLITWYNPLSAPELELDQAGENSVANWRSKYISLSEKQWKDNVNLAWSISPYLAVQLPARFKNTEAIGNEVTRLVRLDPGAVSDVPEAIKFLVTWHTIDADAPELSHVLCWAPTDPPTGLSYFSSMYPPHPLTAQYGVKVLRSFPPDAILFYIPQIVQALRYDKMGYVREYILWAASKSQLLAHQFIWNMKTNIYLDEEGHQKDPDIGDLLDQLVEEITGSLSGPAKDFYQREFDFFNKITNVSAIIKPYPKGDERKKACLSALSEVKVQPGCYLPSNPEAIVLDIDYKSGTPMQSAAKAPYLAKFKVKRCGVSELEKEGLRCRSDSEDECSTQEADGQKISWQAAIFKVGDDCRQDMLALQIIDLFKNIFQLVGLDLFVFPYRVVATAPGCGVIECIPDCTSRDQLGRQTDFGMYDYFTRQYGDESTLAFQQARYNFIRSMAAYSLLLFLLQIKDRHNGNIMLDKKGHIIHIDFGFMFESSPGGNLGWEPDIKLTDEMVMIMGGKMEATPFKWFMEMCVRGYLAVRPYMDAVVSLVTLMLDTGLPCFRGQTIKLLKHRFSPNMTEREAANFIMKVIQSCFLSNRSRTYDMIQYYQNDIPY

Regarding `COc1ccc(-c2c(C)nc3c(N4CC[C@@H](NC(=O)Oc5ccccc5)C4)cc(C)nn23)cc1OC`, the outcome with Mus musculus [1] and with Mus musculus [3] was Active. Moreover, the Drug metabolism entry (in the data set with Cytochrome P450 [2]; with Cytochrome P450 [4]; in [8]) was “Metabolite_Detected” each time. Further, the Activity entry with HeLa S3, in the data set on HepG2, with HL-60 and in the data set on CCRF-CEM was “Non-Toxic” each time. Besides, the figures for the Tmax in data set [5] and in data set [7] were 15 min and 30 min, respectively. Besides, the AUC(0-t) worked out at 22.1 µM·h in [6] and 13 µM·h in data set [13]. In addition, the peak concentration (Cmax) in data set [9] came out at 3.89 µM; in data set [10], 7.7 µM. In addition, the IC50 in [11] was greater than 10 µM. Also, the inhibition entry in data set [12] was “inactive”.
